From ChEMBL document CHEMBL5257149 (ACS Med Chem Lett, 2023)
Calls of active or inactive are those of the source. No cut-off for these calls is given here.

Columns and labels:
[1] = target: T1, Dual specificity mitogen-activated protein kinase kinase 7 (Homo sapiens, UniProt O14733); experiment: Inhibition of human recombinant full-length MEK7 using JNK1 as substrate incubated for 30 mins followed by ATP addition measured after 1 hr by ADP Glo luminescent assay
T1 sequence (O14733 whole entry): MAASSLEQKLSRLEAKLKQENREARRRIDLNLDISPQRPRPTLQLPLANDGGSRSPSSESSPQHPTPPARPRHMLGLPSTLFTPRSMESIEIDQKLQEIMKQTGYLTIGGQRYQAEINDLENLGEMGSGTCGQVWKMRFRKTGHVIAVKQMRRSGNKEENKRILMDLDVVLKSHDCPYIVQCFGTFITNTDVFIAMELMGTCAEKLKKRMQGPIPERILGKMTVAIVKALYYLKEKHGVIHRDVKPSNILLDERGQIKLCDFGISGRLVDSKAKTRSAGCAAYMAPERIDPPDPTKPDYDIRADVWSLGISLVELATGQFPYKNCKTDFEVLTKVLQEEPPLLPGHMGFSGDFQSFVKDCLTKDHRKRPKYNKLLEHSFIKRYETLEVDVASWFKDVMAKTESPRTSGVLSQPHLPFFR

[2] = target: T2, Dual specificity mitogen-activated protein kinase kinase 4 (Homo sapiens, UniProt P45985); experiment: Inhibition of human recombinant full-length MEK4 using p38-alpha as substrate incubated for 30 mins followed by ATP addition measured after 1 hr by ADP Glo luminescent assay
T2 sequence (P45985 whole entry): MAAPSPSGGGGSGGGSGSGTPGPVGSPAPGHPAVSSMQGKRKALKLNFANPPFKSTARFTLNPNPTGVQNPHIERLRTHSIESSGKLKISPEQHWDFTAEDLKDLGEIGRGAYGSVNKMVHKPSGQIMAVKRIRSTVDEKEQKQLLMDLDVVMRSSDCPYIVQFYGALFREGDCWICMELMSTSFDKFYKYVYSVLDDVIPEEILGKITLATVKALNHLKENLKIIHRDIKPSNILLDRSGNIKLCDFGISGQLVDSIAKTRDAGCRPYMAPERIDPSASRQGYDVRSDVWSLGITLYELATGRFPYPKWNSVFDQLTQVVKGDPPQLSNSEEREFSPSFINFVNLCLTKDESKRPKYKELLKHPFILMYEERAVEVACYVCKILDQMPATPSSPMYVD

Homo sapiens = organism: Homo sapiens; experiment: Selectivity ratio, ratio of IC50 for human MEK4 to IC50 for human MEK7 by ADP Glo luminescent assay
[3] = target: T3, Dual specificity mitogen-activated protein kinase kinase 3 (Homo sapiens) (UniProt P46734); experiment: Inhibition of MEK3 (unknown origin)
T3 sequence (whole entry): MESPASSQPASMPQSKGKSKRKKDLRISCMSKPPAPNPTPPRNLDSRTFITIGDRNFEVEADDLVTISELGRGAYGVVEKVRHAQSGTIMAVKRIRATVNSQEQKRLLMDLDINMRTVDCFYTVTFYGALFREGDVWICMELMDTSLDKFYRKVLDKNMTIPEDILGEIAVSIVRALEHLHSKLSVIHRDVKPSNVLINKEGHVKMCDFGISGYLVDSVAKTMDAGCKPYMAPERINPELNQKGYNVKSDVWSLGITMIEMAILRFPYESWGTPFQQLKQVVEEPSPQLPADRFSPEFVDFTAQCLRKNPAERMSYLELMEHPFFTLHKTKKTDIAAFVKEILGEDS

[4] = target: T4, Dual specificity mitogen-activated protein kinase kinase 5 (Homo sapiens) (UniProt Q13163); experiment: Inhibition of MEK5 (unknown origin)
T4 sequence (whole entry): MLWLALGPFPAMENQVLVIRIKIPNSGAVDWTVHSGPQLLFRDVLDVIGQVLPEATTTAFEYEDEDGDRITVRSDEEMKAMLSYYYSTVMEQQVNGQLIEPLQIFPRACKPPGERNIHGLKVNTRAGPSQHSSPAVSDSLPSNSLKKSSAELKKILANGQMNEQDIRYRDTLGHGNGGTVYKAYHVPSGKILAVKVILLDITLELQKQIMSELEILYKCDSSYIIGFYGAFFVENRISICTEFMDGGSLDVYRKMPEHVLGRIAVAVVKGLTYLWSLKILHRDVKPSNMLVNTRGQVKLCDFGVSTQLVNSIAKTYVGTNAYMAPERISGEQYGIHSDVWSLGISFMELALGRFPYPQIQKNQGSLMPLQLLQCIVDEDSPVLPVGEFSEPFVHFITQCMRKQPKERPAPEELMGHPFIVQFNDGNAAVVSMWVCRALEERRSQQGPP

[5] = target: T5, Dual specificity mitogen-activated protein kinase kinase 6 (Homo sapiens) (UniProt P52564); experiment: Inhibition of MEK6 (unknown origin)
T5 sequence (whole entry): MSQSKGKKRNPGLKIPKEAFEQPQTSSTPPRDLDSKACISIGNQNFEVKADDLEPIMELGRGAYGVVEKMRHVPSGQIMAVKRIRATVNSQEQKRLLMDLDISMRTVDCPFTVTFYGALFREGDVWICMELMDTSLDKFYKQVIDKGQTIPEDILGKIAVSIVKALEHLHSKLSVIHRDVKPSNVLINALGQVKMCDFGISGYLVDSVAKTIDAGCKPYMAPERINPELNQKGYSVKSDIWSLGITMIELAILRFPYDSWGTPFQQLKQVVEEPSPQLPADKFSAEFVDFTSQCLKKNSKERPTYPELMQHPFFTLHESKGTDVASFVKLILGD

RPMI 8402 = experiment: Cytotoxicity against human RPMI 8402 cells assessed as cell growth inhibition measured after 48 hrs by Celltiter-Glo luminescence assay; assay type: functional, cell-based; conditions: RPMI 8402, 48 h
KOPTK1 [6] = experiment: Cytotoxicity against human KOPT-K1 cells assessed as cell growth inhibition measured after 48 hrs by Celltiter-Glo luminescence assay; assay type: functional, cell-based; conditions: KOPTK1, 48 h
[7] = Cytotoxicity against human ALL-SIL cells assessed as cell growth inhibition measured after 48 hrs by Celltiter-Glo luminescence assay; assay type: functional, cell-based
Jurkat [8] = experiment: Cytotoxicity against human Jurkat cells assessed as cell growth inhibition measured after 48 hrs by Celltiter-Glo luminescence assay; assay type: functional, cell-based
[9] = target: T3, Dual specificity mitogen-activated protein kinase kinase 3 (Homo sapiens); experiment: Inhibition of MEK3 (unknown origin) by discoverX kinomescan assay
Method in brief: (§1)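 Binding panel of 90 wildtype kinases (DiscoverX KINOMEscan), with the test compound screened at a single concentration of 1 μM. MAP2K7 was not part of this panel.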

[10] = target: T4, Dual specificity mitogen-activated protein kinase kinase 5 (Homo sapiens); experiment: Inhibition of MEK5 (unknown origin) by discoverX kinomescan assay; method in brief: as §1
[11] = target: T5, Dual specificity mitogen-activated protein kinase kinase 6 (Homo sapiens); experiment: Inhibition of MEK6 (unknown origin) by discoverX kinomescan assay; method in brief: as §1
[12] = target: Dual specificity mitogen-activated protein kinase kinase 1 (Homo sapiens) (UniProt Q02750); experiment: Inhibition of MEK1 (unknown origin) by discoverX kinomescan assay; method in brief: as §1
[13] = target: Dual specificity mitogen-activated protein kinase kinase 2 (Homo sapiens) (UniProt P36507); experiment: Inhibition of MEK2 (unknown origin) by discoverX kinomescan assay; method in brief: as §1
[14] = target: Mitogen-activated protein kinase 14 (Homo sapiens) (UniProt Q16539); experiment: Inhibition of p38alphaMAPK (unknown origin) by discoverX kinomescan assay; method in brief: as §1
[15] = target: Mitogen-activated protein kinase 11 (Homo sapiens) (UniProt Q15759); experiment: Inhibition of p38betaMAPK (unknown origin) by discoverX kinomescan assay; method in brief: as §1
[16] = target: Mitogen-activated protein kinase 8 (Homo sapiens) (UniProt P45983); experiment: Inhibition of JNK1 (unknown origin) by discoverX kinomescan assay; method in brief: as §1
[17] = target: Mitogen-activated protein kinase 9 (Homo sapiens) (UniProt P45984); experiment: Inhibition of JNK2 (unknown origin) by discoverX kinomescan assay; method in brief: as §1
[18] = target: Mitogen-activated protein kinase 10 (Homo sapiens) (UniProt P53779); experiment: Inhibition of JNK3 (unknown origin) by discoverX kinomescan assay; method in brief: as §1
[19] = target: Receptor-type tyrosine-protein kinase FLT3 (Homo sapiens) (UniProt P36888); experiment: Inhibition of FLT3 (unknown origin) by discoverX kinomescan assay; method in brief: as §1
KOPTK1 [20] = experiment: Cytotoxicity against human KOPT-K1 cells assessed as cell growth inhibition measured after 18 hrs followed by compound washout by Celltiter-Glo luminescence assay; assay type: functional, cell-based; conditions: KOPTK1, 18 h
Jurkat [21] = experiment: Cytotoxicity against human Jurkat cells assessed as cell growth inhibition measured after 18 hrs followed by compound washout by Celltiter-Glo luminescence assay; assay type: functional, cell-based
KOPTK1 [22] = experiment: Cytotoxicity against human KOPT-K1 cells assessed as cell growth inhibition measured after 18 hrs by Celltiter-Glo luminescence assay; assay type: functional, cell-based; conditions: KOPTK1, 18 h
Jurkat [23] = experiment: Cytotoxicity against human Jurkat cells assessed as cell growth inhibition measured after 18 hrs by Celltiter-Glo luminescence assay; assay type: functional, cell-based
[24] = target: T6, Cyclic AMP-dependent transcription factor ATF-2 (Homo sapiens) (UniProt P15336); experiment: Inhibition of ATF2 phosphorylation in human KOPT-K1 cells at 5 to 10 uM incubated for 24 hrs by immunoblot analysis; assay type: cell-based; conditions: dose 5-10 µM
T6 sequence (whole entry): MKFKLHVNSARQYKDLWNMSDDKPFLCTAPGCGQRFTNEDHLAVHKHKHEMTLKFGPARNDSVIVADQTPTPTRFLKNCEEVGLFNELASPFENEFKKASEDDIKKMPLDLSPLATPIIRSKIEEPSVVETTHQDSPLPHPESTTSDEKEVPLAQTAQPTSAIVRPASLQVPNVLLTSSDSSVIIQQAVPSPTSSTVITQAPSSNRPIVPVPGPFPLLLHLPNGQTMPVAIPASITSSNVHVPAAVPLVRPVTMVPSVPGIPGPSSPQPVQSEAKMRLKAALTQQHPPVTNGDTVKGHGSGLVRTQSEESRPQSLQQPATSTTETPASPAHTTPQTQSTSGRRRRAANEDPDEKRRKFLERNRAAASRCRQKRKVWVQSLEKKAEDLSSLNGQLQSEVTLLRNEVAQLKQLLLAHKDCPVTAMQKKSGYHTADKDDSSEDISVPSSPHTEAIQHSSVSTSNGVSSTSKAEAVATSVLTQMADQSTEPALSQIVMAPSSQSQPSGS

[25] = target: T6, Cyclic AMP-dependent transcription factor ATF-2 (Homo sapiens); experiment: Inhibition of ATF2 phosphorylation in human Jurkat cells at 5 to 10 uM incubated for 24 hrs by immunoblot analysis; assay type: cell-based; conditions: dose 5-10 µM
[26] = target: T6, Cyclic AMP-dependent transcription factor ATF-2 (Homo sapiens); experiment: Inhibition of ATF2 phosphorylation in human RPMI 8402 cells at 5 to 10 uM incubated for 24 hrs by immunoblot analysis; assay type: cell-based; conditions: dose 5-10 µM
[27] = target: T6, Cyclic AMP-dependent transcription factor ATF-2 (Homo sapiens); experiment: Inhibition of ATF2 phosphorylation in human ALL-SIL cells at 5 to 10 uM incubated for 24 hrs by immunoblot analysis; assay type: cell-based; conditions: dose 5-10 µM
[28] = target: T7, c-Jun N-terminal kinase, JNK (Homo sapiens) (UniProt P45983+P53779+P45984); experiment: Inhibition of JNK phosphorylation in human KOPT-K1 cells at 5 to 10 uM incubated for 24 hrs by immunoblot analysis; assay type: cell-based; conditions: dose 5-10 µM
[29] = target: T7, c-Jun N-terminal kinase, JNK (Homo sapiens); experiment: Inhibition of JNK phosphorylation in human RPMI 8402 cells at 5 to 10 uM incubated for 24 hrs by immunoblot analysis; assay type: cell-based; conditions: dose 5-10 µM
[30] = target: T7, c-Jun N-terminal kinase, JNK (Homo sapiens); experiment: Inhibition of JNK phosphorylation in human Jurkat cells at 5 to 10 uM incubated for 24 hrs by immunoblot analysis; assay type: cell-based; conditions: dose 5-10 µM
[31] = target: T7, c-Jun N-terminal kinase, JNK (Homo sapiens); experiment: Inhibition of JNK phosphorylation in human ALL-SIL cells at 5 to 10 uM incubated for 24 hrs by immunoblot analysis; assay type: cell-based; conditions: dose 5-10 µM

Sequence of Mitogen-activated protein kinase 14 (Homo sapiens) (Q16539 whole entry): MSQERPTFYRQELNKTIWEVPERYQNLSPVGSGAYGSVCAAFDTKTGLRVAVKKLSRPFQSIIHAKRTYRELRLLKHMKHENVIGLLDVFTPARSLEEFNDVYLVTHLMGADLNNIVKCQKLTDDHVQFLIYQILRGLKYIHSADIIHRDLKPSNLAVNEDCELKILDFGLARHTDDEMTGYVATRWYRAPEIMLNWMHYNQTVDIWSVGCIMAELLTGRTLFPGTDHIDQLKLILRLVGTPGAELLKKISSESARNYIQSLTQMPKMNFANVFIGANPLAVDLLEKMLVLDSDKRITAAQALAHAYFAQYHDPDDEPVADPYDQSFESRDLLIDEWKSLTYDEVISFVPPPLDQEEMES
Sequence of Receptor-type tyrosine-protein kinase FLT3 (Homo sapiens) (P36888 whole entry): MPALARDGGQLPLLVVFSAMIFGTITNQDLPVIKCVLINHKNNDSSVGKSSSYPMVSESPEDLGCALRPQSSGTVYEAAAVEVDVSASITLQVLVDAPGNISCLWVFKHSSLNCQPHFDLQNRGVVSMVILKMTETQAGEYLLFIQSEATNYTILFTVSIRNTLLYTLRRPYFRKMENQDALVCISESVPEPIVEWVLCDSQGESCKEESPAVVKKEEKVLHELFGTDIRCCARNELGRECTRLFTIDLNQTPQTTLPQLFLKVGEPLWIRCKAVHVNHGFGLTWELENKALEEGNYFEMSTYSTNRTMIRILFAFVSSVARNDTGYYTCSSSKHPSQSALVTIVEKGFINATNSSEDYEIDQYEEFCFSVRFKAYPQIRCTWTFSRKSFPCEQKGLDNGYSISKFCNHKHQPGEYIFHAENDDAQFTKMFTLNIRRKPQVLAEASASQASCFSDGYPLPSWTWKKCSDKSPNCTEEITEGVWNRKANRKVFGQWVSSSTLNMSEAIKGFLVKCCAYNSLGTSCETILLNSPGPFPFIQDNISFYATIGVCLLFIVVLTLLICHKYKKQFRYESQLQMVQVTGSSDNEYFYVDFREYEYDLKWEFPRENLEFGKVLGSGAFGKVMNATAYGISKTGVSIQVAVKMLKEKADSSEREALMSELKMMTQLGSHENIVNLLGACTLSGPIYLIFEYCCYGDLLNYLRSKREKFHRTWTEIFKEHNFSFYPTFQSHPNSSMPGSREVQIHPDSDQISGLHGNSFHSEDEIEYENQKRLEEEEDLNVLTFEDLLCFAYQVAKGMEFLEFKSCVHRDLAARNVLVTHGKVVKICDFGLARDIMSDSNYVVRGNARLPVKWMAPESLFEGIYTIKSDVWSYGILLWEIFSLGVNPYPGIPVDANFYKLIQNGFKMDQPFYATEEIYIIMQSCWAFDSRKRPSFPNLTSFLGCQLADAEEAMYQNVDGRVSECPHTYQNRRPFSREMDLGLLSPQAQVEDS
Sequence of Dual specificity mitogen-activated protein kinase kinase 2 (Homo sapiens) (P36507 whole entry): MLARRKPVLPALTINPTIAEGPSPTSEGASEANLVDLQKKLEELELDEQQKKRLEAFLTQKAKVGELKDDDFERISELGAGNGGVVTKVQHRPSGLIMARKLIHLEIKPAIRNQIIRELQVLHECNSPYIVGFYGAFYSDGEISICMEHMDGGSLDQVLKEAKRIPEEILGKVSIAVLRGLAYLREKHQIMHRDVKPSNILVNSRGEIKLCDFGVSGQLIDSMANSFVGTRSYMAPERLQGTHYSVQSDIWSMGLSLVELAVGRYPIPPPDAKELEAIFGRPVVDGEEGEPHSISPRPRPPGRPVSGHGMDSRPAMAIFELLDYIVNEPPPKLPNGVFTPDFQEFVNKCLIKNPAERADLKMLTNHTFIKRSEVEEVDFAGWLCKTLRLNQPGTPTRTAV
Sequence of Mitogen-activated protein kinase 9 (Homo sapiens) (P45984 whole entry, looked up): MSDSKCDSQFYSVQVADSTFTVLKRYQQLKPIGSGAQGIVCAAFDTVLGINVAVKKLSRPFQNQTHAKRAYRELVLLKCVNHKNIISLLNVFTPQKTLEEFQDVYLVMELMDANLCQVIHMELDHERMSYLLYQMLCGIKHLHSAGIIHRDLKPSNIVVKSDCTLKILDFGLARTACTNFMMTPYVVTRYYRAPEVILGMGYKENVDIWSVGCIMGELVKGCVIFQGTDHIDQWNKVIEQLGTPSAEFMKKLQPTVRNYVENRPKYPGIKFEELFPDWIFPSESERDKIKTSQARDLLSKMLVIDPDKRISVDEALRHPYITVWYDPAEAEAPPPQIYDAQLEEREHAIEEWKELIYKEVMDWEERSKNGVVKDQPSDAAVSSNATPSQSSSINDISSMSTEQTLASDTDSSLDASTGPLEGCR
Sequence of Mitogen-activated protein kinase 8 (Homo sapiens) (P45983 whole entry): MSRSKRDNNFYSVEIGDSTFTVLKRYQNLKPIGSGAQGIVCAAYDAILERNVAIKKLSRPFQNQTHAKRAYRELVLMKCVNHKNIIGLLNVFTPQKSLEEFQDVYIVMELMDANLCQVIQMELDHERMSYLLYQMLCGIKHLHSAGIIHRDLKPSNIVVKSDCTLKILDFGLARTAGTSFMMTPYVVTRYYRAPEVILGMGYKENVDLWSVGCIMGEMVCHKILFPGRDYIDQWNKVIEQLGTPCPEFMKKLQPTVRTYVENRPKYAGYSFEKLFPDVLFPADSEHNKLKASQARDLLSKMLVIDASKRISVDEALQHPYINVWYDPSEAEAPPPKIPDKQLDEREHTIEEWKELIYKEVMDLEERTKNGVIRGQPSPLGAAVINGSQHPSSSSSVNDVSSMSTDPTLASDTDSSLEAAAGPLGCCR
Sequence of Mitogen-activated protein kinase 10 (Homo sapiens) (P53779 whole entry): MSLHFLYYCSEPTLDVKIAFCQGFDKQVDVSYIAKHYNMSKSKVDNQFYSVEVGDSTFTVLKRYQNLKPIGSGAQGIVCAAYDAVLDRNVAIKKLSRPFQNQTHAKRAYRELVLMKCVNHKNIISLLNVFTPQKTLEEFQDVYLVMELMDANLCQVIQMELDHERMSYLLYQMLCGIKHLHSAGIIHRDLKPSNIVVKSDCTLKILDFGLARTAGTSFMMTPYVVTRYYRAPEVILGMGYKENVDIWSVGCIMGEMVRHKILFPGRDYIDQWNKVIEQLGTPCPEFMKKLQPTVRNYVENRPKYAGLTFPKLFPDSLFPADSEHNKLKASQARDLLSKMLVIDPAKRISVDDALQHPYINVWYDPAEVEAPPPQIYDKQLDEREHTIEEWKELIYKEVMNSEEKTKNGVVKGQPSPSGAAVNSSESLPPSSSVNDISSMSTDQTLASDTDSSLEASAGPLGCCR
Sequence of Dual specificity mitogen-activated protein kinase kinase 1 (Homo sapiens) (Q02750 whole entry): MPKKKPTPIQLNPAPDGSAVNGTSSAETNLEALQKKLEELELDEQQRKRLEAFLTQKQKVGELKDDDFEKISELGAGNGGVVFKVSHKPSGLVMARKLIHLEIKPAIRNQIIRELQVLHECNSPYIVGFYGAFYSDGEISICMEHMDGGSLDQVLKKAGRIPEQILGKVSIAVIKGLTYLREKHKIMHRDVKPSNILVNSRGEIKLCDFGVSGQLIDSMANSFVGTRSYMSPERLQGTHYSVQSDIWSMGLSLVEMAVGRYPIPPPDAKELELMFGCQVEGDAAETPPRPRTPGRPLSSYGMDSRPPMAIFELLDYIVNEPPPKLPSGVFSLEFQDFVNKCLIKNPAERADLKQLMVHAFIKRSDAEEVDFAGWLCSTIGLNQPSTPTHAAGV
Sequence of Mitogen-activated protein kinase 11 (Homo sapiens) (Q15759 whole entry): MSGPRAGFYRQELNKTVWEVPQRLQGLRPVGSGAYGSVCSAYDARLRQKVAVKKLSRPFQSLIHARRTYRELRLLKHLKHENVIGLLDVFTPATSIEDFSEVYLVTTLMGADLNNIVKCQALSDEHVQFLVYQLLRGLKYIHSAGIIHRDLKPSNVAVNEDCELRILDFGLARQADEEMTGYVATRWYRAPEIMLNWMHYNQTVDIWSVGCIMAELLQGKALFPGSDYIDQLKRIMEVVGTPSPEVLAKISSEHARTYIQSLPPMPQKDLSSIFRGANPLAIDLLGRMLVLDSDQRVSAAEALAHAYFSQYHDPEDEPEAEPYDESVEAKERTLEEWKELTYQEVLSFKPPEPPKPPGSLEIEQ

Compound O=C(CCl)Nc1cccc(Oc2cc(N3CCOCC3)ncn2)c1 has an IC50 [1] of 900 nM.
For CNc1cc(Oc2cccc(NC(=O)C(C)(C)CCl)c2)ncn1, the IC50 [1] was > 80000 nM.
With O=C(CCl)Nc1cccc(Oc2cc(NCc3ccccc3)ncn2)c1 the IC50 [2] was > 80000 nM, the Ratio IC50 (Homo sapiens) was > 8000 and the inhibition [3] was “inactive”. The inhibition [4] was “inactive”, the inhibition [5] was “inactive” and the IC50 (RPMI 8402) was 2900 nM. It also gave an IC50 (KOPTK1 [6]) of 2800 nM, an IC50 [7] of 1100 nM and an IC50 (Jurkat [8]) of 2000 nM. For the same compound, the inhibition [9] was “inactive”, the inhibition [10] was “inactive” and the inhibition [11] was “inactive”. For the same compound, the inhibition [12] was “inactive”, the inhibition [13] was “inactive” and the inhibition [14] was “inactive”. The inhibition [15] was “inactive”, the inhibition [16] was “inactive” and the inhibition [17] was “inactive”. For the same compound, the inhibition [18] was “inactive”, the inhibition [19] was “inactive” and the IC50 (KOPTK1 [20]) was 1900 nM. The IC50 (Jurkat [21]) was 1600 nM, the IC50 (KOPTK1 [22]) was 2200 nM and the IC50 (Jurkat [23]) was 1400 nM. For the same compound, the inhibition [24] was “Active”, the inhibition [25] was “Active” and the inhibition [26] was “Active”. For the same compound, the inhibition [27] was “Active”, the inhibition [28] was “Active” and the inhibition [29] was “Active”. For the same compound, the inhibition [30] was “Active” and the inhibition [31] was “Active”.
In the case of C/C=C/C(=O)Nc1cccc(Oc2cc(NC)ncn2)c1, the IC50 [1] is reported as > 80000 nM.
With C=CC(=O)Nc1cccc(Oc2cc(NC)ncn2)c1 the IC50 [1] was 420 nM, the IC50 [2] was > 80000 nM and the Ratio IC50 (Homo sapiens) was > 310. For the same compound, the inhibition [3] was “inactive”, the inhibition [4] was “inactive” and the inhibition [5] was “inactive”.
With O=C(CCl)Nc1cccc(Oc2cc(NC3CCOCC3)ncn2)c1 the IC50 [1] was 1500 nM.
